According to ChEMBL document CHEMBL3400028, “Evaluation of Aconitum diterpenoid alkaloids as antiproliferative agents” (2015):

Legend:
Format in all cases: functional
[1] = tested on: DU-145; test: Antiproliferative activity against human DU145 cells by sulforhodamine B assay
Procedure, shortened: (§1)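 Cells in RPMI 1640 (25 mM HEPES, 2 mM L-glutamine, 10% heat-inactivated FBS, antibiotics) at 37 °C, 5% CO2. Seeded at 3–5 × 10³/well with graded concentrations, paclitaxel as assay control, for 72 h. TCA-fixed, stained with 0.04% SRB, dye dissolved in 10 mM Tris, A515 read. GI50 is the concentration halving absorbance versus untreated cells; three or more experiments.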

[2] = tested on: A549; test: Antiproliferative activity against human A549 cells by sulforhodamine B assay; procedure, shortened: as §1
[3] = Selectivity ratio of GI50 for human KB cells to GI50 for multidrug-resistant P-gp expressing human KBVIN cells
Procedure, shortened: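 Ratio of GI50 in parental KB to GI50 in P-gp-overexpressing KB-VIN. […] KB-VIN cells were grown 7–10 days without vincristine before the assay.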

[4] = Antiproliferative activity against multidrug-resistant P-gp expressing human KBVIN cells by sulforhodamine B assay
Procedure, shortened: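 Vincristine-resistant KB subline kept in 100 nM vincristine, then grown 7–10 days without it before testing. RPMI 1640 with 10% FBS, 37 °C, 5% CO2. 3–5 × 10³ cells/well exposed 72 h to a concentration series, paclitaxel as assay control. SRB staining after TCA fixation, A515 read. GI50 is the 50% absorbance reduction versus untreated cells; three or more experiments.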

[5] = tested on: KB; test: Antiproliferative activity against human KB cells by sulforhodamine B assay; procedure, shortened: as §1

COC[C@]12CC[C@H](O)[C@]34C(NC1)[C@@](O)([C@@H](OC)[C@H]23)[C@@]1(O)C[C@H](OC)[C@H]2C[C@@H]4[C@@H]1[C@H]2OC
GI50 [1]: > 20 µM
GI50 [2]: > 20 µM
RatioGI50 [3]: >20
GI50 [4]: > 20 µM
GI50 [5]: > 20 µM

COC[C@]12CN(C)C3[C@@H]4[C@H](OC)[C@H]1[C@@]3([C@@H](OC)C[C@H]2OC(C)=O)[C@@H]1C[C@@]2(O)[C@H](OC(=O)c3ccccc3)[C@@H]1[C@]4(OC(C)=O)[C@@H](O)[C@@H]2OC
GI50 [1]: > 20 µM
GI50 [2]: > 20 µM
RatioGI50 [3]: >20
GI50 [4]: > 20 µM
GI50 [5]: > 20 µM

CCN1C[C@]2(COC)[C@H](O)C[C@H](OC)[C@]34C1[C@H]([C@H](OC)[C@H]23)[C@]1(OC(C)=O)[C@H]2[C@@H](OC(=O)c3ccc(OC)cc3)[C@](O)(C[C@H]24)[C@@H](OC)[C@@H]1O
GI50 [1]: > 20 µM
GI50 [2]: > 20 µM
RatioGI50 [3]: >20
GI50 [4]: > 20 µM
GI50 [5]: > 20 µM

CCN1C[C@@]2(COC)[C@H]3[C@@H](OC)C=C4[C@H]5[C@@H](OC(=O)c6ccc(OC)cc6)[C@](O)(C[C@H]5[C@@]35C1O[C@@H]2C[C@@H]5OC)[C@@H](OC)[C@@H]4O
GI50 [1]: > 20 µM
GI50 [2]: > 20 µM
RatioGI50 [3]: >20
GI50 [4]: > 20 µM
GI50 [5]: > 20 µM

CCN1C[C@@]2(COC)[C@H]3[C@@H](OC)[C@H]4C1[C@]3([C@@H](OC)C[C@H]2OC(C)=O)[C@@H]1C[C@@]2(O)[C@H](OC(=O)c3ccc(OC)cc3)[C@@H]1[C@]4(OC(C)=O)[C@@H](OC(C)=O)[C@@H]2OC
GI50 [1]: > 20 µM
GI50 [2]: > 20 µM
RatioGI50 [3]: >20
GI50 [4]: > 20 µM
GI50 [5]: > 20 µM

COC[C@]12CN(C)C3[C@@H]4[C@H](OC)[C@H]1[C@@]3([C@@H](OC)C[C@H]2O)[C@@H]1C[C@@]2(O)[C@H](OC(=O)c3ccccc3)[C@@H]1[C@]4(OC(C)=O)[C@@H](O)[C@@H]2OC
GI50 [1]: > 20 µM
GI50 [2]: > 20 µM
RatioGI50 [3]: >20
GI50 [4]: > 20 µM
GI50 [5]: > 20 µM

CCN1C[C@]2(COC)CC[C@H](O)[C@]34C1[C@@H]([C@H](OC)[C@H]23)[C@@]1(O)C[C@H](OC)[C@H]2C[C@@H]4[C@@H]1[C@H]2OC(=O)c1ccccc1
GI50 [1]: > 20 µM
GI50 [2]: > 20 µM
RatioGI50 [3]: >20
GI50 [4]: > 20 µM
GI50 [5]: > 20 µM

CCN1C[C@]2(COC)[C@H](O)C[C@H](O)[C@]34C1[C@@](O)([C@@H](OC)[C@H]23)[C@@]1(O)C[C@H](OC)[C@H]2C[C@@H]4[C@@H]1[C@H]2O
GI50 [1]: > 20 µM
GI50 [2]: > 20 µM
RatioGI50 [3]: >20
GI50 [4]: > 20 µM
GI50 [5]: > 20 µM

CCN1C[C@]2(COC)[C@H](O)C[C@H](OC(C)=O)[C@]34C1[C@@](O)([C@@H](OC)[C@H]23)[C@@]1(O)C[C@H](OC)[C@H]2C[C@@H]4[C@@H]1[C@H]2O
GI50 [1]: > 20 µM
GI50 [2]: > 20 µM
RatioGI50 [3]: >20
GI50 [4]: > 20 µM
GI50 [5]: > 20 µM

CCN1C[C@]2(COC)[C@H](O)C[C@H](OC(C)=O)[C@]34C1[C@@](O)([C@@H](OC)[C@H]23)[C@@]1(O)C[C@H](OC)[C@H]2C[C@@H]4[C@@H]1[C@H]2OC(C)=O
GI50 [1]: > 20 µM
GI50 [2]: > 20 µM
RatioGI50 [3]: >20
GI50 [4]: > 20 µM
GI50 [5]: > 20 µM

CCN1C[C@]2(COC)[C@H](O)C[C@H](O)[C@]34C1[C@@](O)([C@@H](OC)[C@H]23)[C@@]1(O)C[C@H](OC)[C@H]2C[C@@H]4[C@@H]1[C@H]2OC(=O)c1ccccc1
GI50 [1]: > 20 µM
GI50 [2]: > 20 µM
RatioGI50 [3]: >20
GI50 [4]: > 20 µM
GI50 [5]: > 20 µM

CCN1C[C@]2(COC)CC[C@H](OC(=O)c3ccc([N+](=O)[O-])cc3)[C@]34C1[C@@](O)([C@@H](OC)[C@H]23)[C@@]1(O)C[C@H](OC)[C@H]2C[C@@H]4[C@@H]1[C@H]2OC(=O)c1ccc([N+](=O)[O-])cc1
GI50 [1]: > 20 µM
GI50 [2]: > 20 µM
RatioGI50 [3]: >20
GI50 [4]: > 20 µM
GI50 [5]: > 20 µM

CCN1C[C@]2(COC)CC[C@H](OC(=O)c3ccc([N+](=O)[O-])cc3)[C@]34C1[C@@](O)([C@@H](OC)[C@H]23)[C@@]1(O)C[C@H](OC)[C@H]2C[C@@H]4[C@@H]1[C@H]2O
GI50 [1]: > 20 µM
GI50 [2]: > 20 µM
RatioGI50 [3]: >20
GI50 [4]: > 20 µM
GI50 [5]: > 20 µM

CCN1C[C@]2(COC)CC[C@H](OC(=O)c3ccc(C(F)(F)F)cc3)[C@]34C1[C@@](O)([C@@H](OC)[C@H]23)[C@@]1(O)C[C@H](OC)[C@H]2C[C@@H]4[C@@H]1[C@H]2O
GI50 [1]: > 20 µM
GI50 [2]: > 20 µM
RatioGI50 [3]: >20
GI50 [4]: > 20 µM
GI50 [5]: > 20 µM

CCN1C2OC3CCC2(COC)[C@H]2[C@H](OC)[C@]4(O)C1[C@@]32[C@@H]1C[C@H]2[C@H](O)[C@@H]1[C@]4(O)C[C@@H]2OC
GI50 [1]: > 20 µM
GI50 [2]: > 20 µM
RatioGI50 [3]: >20
GI50 [4]: > 20 µM
GI50 [5]: > 20 µM

CCN1C[C@]2(COC)[C@H](O)C[C@H](O)[C@]34C1[C@@](O)([C@@H](O)[C@H]23)[C@@]1(O)C[C@H](OC)[C@H]2C[C@@H]4[C@@H]1[C@H]2O
GI50 [1]: > 20 µM
GI50 [2]: > 20 µM
RatioGI50 [3]: >20
GI50 [4]: > 20 µM
GI50 [5]: > 20 µM

CCN1C[C@]2(COC(=O)c3ccccc3N)CC[C@H](OC)[C@]34C1[C@@](O)([C@@H](OC)[C@H]23)[C@@]1(O)C[C@H](OC)[C@H]2C[C@@H]4[C@@H]1[C@H]2OC(C)=O
GI50 [1]: > 20 µM
GI50 [2]: > 20 µM
RatioGI50 [3]: >20
GI50 [4]: > 20 µM
GI50 [5]: > 20 µM

CCN1C(=O)[C@]2(COC(=O)c3ccccc3N)CC[C@H](OC)[C@]34C1[C@@](O)([C@@H](OC)[C@H]23)[C@@]1(O)C[C@H](OC)[C@H]2C[C@@H]4[C@@H]1[C@H]2OC
GI50 [1]: > 20 µM
GI50 [2]: > 20 µM
RatioGI50 [3]: >20
GI50 [4]: > 20 µM
GI50 [5]: > 20 µM

CCN1C[C@]2(COC)CC[C@H](OC)[C@]34C1[C@@](O)([C@@H](OC)[C@H]23)[C@@]1(O)C[C@H](OC)[C@H]2C[C@@H]4[C@@H]1[C@H]2OC(C)=O
GI50 [1]: > 20 µM
GI50 [2]: > 20 µM
RatioGI50 [3]: >20
GI50 [4]: > 20 µM
GI50 [5]: > 20 µM

CCN1C[C@]2(COC)CC[C@H](O)[C@]34C1[C@@](O)([C@@H](OC)[C@H]23)[C@@]1(O)C[C@H](OC)[C@H]2C[C@@H]4[C@@H]1[C@H]2OC(C)=O
GI50 [1]: > 20 µM
GI50 [2]: > 20 µM
RatioGI50 [3]: >20
GI50 [4]: > 20 µM
GI50 [5]: > 20 µM

CCN1C[C@]2(COC)[C@H](O)C[C@H](OC)[C@@]34[C@@H]5C[C@@]6(O)[C@H](OC(=O)c7ccccc7)[C@@H]5[C@@](OC(C)=O)([C@@H]([C@H](OC)[C@H]23)[C@@H]14)[C@@H](O)[C@@H]6OC [ACONITINE]
GI50 [1]: > 20 µM
GI50 [2]: > 20 µM
RatioGI50 [3]: >20
GI50 [4]: > 20 µM
GI50 [5]: > 20 µM

C=C1[C@@H](OC(C)=O)[C@]23C[C@@H]1[C@@H](O)C[C@H]2[C@@]12C4C3C[C@@H]1[C@@]1(C)CC[C@H]2OC1N4CC [DEHYDROLUCIDUSCULINE]
GI50 [1]: > 20 µM
GI50 [2]: > 20 µM
RatioGI50 [3]: >20
GI50 [4]: > 20 µM
GI50 [5]: > 20 µM

CCN1C[C@]2(COC)CC[C@H](O)[C@]34C1[C@@](O)([C@@H](OC)[C@H]23)[C@@]1(O)C[C@H](OC)[C@H]2C[C@@H]4[C@@H]1[C@H]2OC [DELSOLINE]
GI50 [1]: > 20 µM
GI50 [2]: > 20 µM
RatioGI50 [3]: >20
GI50 [4]: > 20 µM
GI50 [5]: > 20 µM

CCN1C[C@]2(COC)CC[C@H](OC)[C@]34C1C([C@H](OC)[C@H]23)[C@]1(OC(C)=O)[C@H]2[C@@H](OC(=O)c3ccccc3)[C@](O)(C[C@H]24)[C@@H](OC)[C@@H]1O [DEOXYACONITINE]
GI50 [1]: > 20 µM
GI50 [2]: > 20 µM
RatioGI50 [3]: >20
GI50 [4]: > 20 µM
GI50 [5]: > 20 µM

CCN1C[C@]2(COC)CC[C@H](OC)[C@]34C1C([C@H](OC)[C@H]23)[C@]1(OC(C)=O)[C@H]2[C@@H](OC(=O)c3ccc(OC)cc3)[C@](O)(C[C@H]24)[C@@H](OC)[C@@H]1O [DEOXYJESACONITINE]
GI50 [1]: > 20 µM
GI50 [2]: > 20 µM
RatioGI50 [3]: >20
GI50 [4]: > 20 µM
GI50 [5]: > 20 µM

COC[C@]12CN(C)C3C4[C@H](OC)[C@H]1[C@@]3([C@@H](OC)C[C@H]2O)[C@@H]1C[C@@]2(O)[C@H](OC(=O)c3ccccc3)[C@@H]1[C@]4(OC)[C@@H](O)[C@@H]2OC [HOKBUSINE A]
GI50 [1]: > 20 µM
GI50 [2]: > 20 µM
RatioGI50 [3]: >20
GI50 [4]: > 20 µM
GI50 [5]: > 20 µM

COC[C@@]12CC[C@H](OC)[C@]34C(C([C@H](OC)[C@H]13)[C@]1(OC(C)=O)[C@H]3[C@@H](OC(=O)c5ccccc5)[C@](O)(C[C@H]34)[C@@H](OC)[C@@H]1O)N(C)C2 [HYPACONITINE]
GI50 [1]: > 20 µM
GI50 [2]: > 20 µM
RatioGI50 [3]: >20
GI50 [4]: > 20 µM
GI50 [5]: > 20 µM
